{"source": "ChEMBL document CHEMBL1135682", "about": "“Synthesis and antimycobacterial activity of pyrazine and quinoxaline derivatives” (J Med Chem, 2002)", "key": {"[1]": {"assay": "Partition coefficient was evaluated using method of Morgiuchi et al", "assay_type": "physicochemical", "settings": "octanol/water; read-out: mLog P"}, "[2]": {"assay": "Minimum inhibitory concentration against MAC NJ211 using Middlebrook 7H9 with glycerol and OADC enrichment", "assay_type": "functional", "settings": "Mycobacterium avium", "procedure,_shortened": "(§1)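 Run in-house in Middlebrook 7H9 broth with glycerol and OADC enrichment, pH 6.6, against Mtb H37Ra or M. avium; the M. avium strains came from the National Jewish Center, Denver. Ethambutol served as a reference drug. The read-out is the MIC.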"}, "[3]": {"assay": "Minimum inhibitory concentration against Mtb H37Ra using Middlebrook 7H9 with glycerol and OADC enrichment", "assay_type": "functional", "settings": "Mycobacterium tuberculosis", "procedure,_shortened": "as §1"}, "[4]": {"assay": "Minimum inhibitory concentration against Mtb H37Rv using Middlebrook 7H9 with glycerol and OADC enrichment", "assay_type": "functional", "settings": "Mycobacterium tuberculosis"}}}
{"compound": "O=C(OCc1ccccc1)c1cnccn1", "values": [{"measurement": "logP", "setting": "[1]", "value": 0.94}, {"measurement": "MIC", "setting": "[2]", "value": "> 128", "unit": "µg/mL"}, {"measurement": "MIC", "setting": "[3]", "value": 16, "unit": "µg/mL"}, {"measurement": "MIC", "setting": "[4]", "value": "> 6.25", "unit": "µg/mL"}]}
{"compound": "O=C(O)c1cnc2ccccc2n1", "values": [{"measurement": "MIC", "setting": "[2]", "value": "> 128", "unit": "µg/mL"}, {"measurement": "MIC", "setting": "[3]", "value": "> 128", "unit": "µg/mL"}]}
{"compound": "NNC(=O)c1cnc2ccccc2n1", "values": [{"measurement": "logP", "setting": "[1]", "value": 0.16}, {"measurement": "MIC", "setting": "[2]", "value": "> 128", "unit": "µg/mL"}, {"measurement": "MIC", "setting": "[3]", "value": 64, "unit": "µg/mL"}, {"measurement": "MIC", "setting": "[4]", "value": "> 6.25", "unit": "µg/mL"}]}
{"compound": "CC(=O)Oc1ccc(COC(=O)c2ccccc2)cc1", "values": [{"measurement": "logP", "setting": "[1]", "value": 3.38}, {"measurement": "MIC", "setting": "[2]", "value": 128, "unit": "µg/mL"}, {"measurement": "MIC", "setting": "[3]", "value": 16, "unit": "µg/mL"}, {"measurement": "MIC", "setting": "[4]", "value": "> 6.25", "unit": "µg/mL"}]}
{"compound": "CC(=O)Oc1ccc(COC(=O)c2cnc3ccccc3n2)cc1", "values": [{"measurement": "logP", "setting": "[1]", "value": 2.15}, {"measurement": "MIC", "setting": "[2]", "value": 16, "unit": "µg/mL"}, {"measurement": "MIC", "setting": "[3]", "value": 0.5, "unit": "µg/mL"}, {"measurement": "MIC", "setting": "[4]", "value": 6.25, "unit": "µg/mL"}]}
{"compound": "O=C(OCc1ccc([N+](=O)[O-])cc1)c1cnc2ccccc2n1", "values": [{"measurement": "logP", "setting": "[1]", "value": 2.27}, {"measurement": "MIC", "setting": "[2]", "value": "> 128", "unit": "µg/mL"}, {"measurement": "MIC", "setting": "[3]", "value": "> 128", "unit": "µg/mL"}, {"measurement": "MIC", "setting": "[4]", "value": "> 6.25", "unit": "µg/mL"}]}
{"compound": "CCCOC(=O)c1cnc2ccccc2n1", "values": [{"measurement": "logP", "setting": "[1]", "value": 1.41}, {"measurement": "MIC", "setting": "[2]", "value": 128, "unit": "µg/mL"}, {"measurement": "MIC", "setting": "[3]", "value": 64, "unit": "µg/mL"}, {"measurement": "MIC", "setting": "[4]", "value": 6.25, "unit": "µg/mL"}]}
{"compound": "CCCCCCCCOC(=O)c1cnc2ccccc2n1", "values": [{"measurement": "logP", "setting": "[1]", "value": 2.61}, {"measurement": "MIC", "setting": "[2]", "value": 128, "unit": "µg/mL"}, {"measurement": "MIC", "setting": "[3]", "value": 128, "unit": "µg/mL"}, {"measurement": "MIC", "setting": "[4]", "value": "> 6.25", "unit": "µg/mL"}]}
{"compound": "CC(=O)OCc1ccc([N+](=O)[O-])cc1", "values": [{"measurement": "logP", "setting": "[1]", "value": 2.02}, {"measurement": "MIC", "setting": "[2]", "value": "> 128", "unit": "µg/mL"}, {"measurement": "MIC", "setting": "[3]", "value": "> 128", "unit": "µg/mL"}, {"measurement": "MIC", "setting": "[4]", "value": "> 6.25", "unit": "µg/mL"}]}
{"compound": "COC(=O)c1cnc2ccccc2n1", "values": [{"measurement": "logP", "setting": "[1]", "value": 0.84}, {"measurement": "MIC", "setting": "[2]", "value": "> 128", "unit": "µg/mL"}, {"measurement": "MIC", "setting": "[3]", "value": "> 128", "unit": "µg/mL"}, {"measurement": "MIC", "setting": "[4]", "value": "> 6.25", "unit": "µg/mL"}]}
{"compound": "CCCCCCC(C)OC(=O)c1cnc2ccccc2n1", "note": "(configuration not stated)", "values": [{"measurement": "logP", "setting": "[1]", "value": 2.7}, {"measurement": "MIC", "setting": "[2]", "value": 128, "unit": "µg/mL"}, {"measurement": "MIC", "setting": "[3]", "value": 64, "unit": "µg/mL"}, {"measurement": "MIC", "setting": "[4]", "value": "> 6.25", "unit": "µg/mL"}]}
{"compound": "CC(=O)Oc1ccc(COC(=O)c2cnccn2)cc1", "values": [{"measurement": "logP", "setting": "[1]", "value": 0.92}, {"measurement": "MIC", "setting": "[2]", "value": 16, "unit": "µg/mL"}, {"measurement": "MIC", "setting": "[3]", "value": "< 0.25", "unit": "µg/mL"}, {"measurement": "MIC", "setting": "[4]", "value": 6.25, "unit": "µg/mL"}]}
{"compound": "O=C(OCc1ccccc1[N+](=O)[O-])c1cnccn1", "values": [{"measurement": "logP", "setting": "[1]", "value": 0.99}, {"measurement": "MIC", "setting": "[2]", "value": "> 128", "unit": "µg/mL"}, {"measurement": "MIC", "setting": "[3]", "value": 64, "unit": "µg/mL"}, {"measurement": "MIC", "setting": "[4]", "value": "> 6.25", "unit": "µg/mL"}]}
{"compound": "O=C(OCc1ccccc1[N+](=O)[O-])c1cnc2ccccc2n1", "values": [{"measurement": "logP", "setting": "[1]", "value": 2.27}, {"measurement": "MIC", "setting": "[2]", "value": "> 128", "unit": "µg/mL"}, {"measurement": "MIC", "setting": "[3]", "value": "> 128", "unit": "µg/mL"}, {"measurement": "MIC", "setting": "[4]", "value": "> 6.25", "unit": "µg/mL"}]}
{"compound": "CC(=O)OCc1ccc(OC(C)=O)cc1", "values": [{"measurement": "logP", "setting": "[1]", "value": 2.03}, {"measurement": "MIC", "setting": "[2]", "value": 128, "unit": "µg/mL"}, {"measurement": "MIC", "setting": "[3]", "value": 8, "unit": "µg/mL"}]}
{"compound": "O=C(OCc1ccc([N+](=O)[O-])cc1)c1ccccc1", "values": [{"measurement": "logP", "setting": "[1]", "value": 3.45}, {"measurement": "MIC", "setting": "[4]", "value": "> 6.25", "unit": "µg/mL"}]}
{"compound": "O=C(OCc1ccc(C(F)(F)F)cc1)c1cnccn1", "values": [{"measurement": "logP", "setting": "[1]", "value": 1.87}, {"measurement": "MIC", "setting": "[2]", "value": "> 128", "unit": "µg/mL"}, {"measurement": "MIC", "setting": "[3]", "value": 128, "unit": "µg/mL"}, {"measurement": "MIC", "setting": "[4]", "value": "> 6.25", "unit": "µg/mL"}]}
{"compound": "O=C(OCc1ccc([N+](=O)[O-])cc1)c1cnccn1", "values": [{"measurement": "logP", "setting": "[1]", "value": 0.99}, {"measurement": "MIC", "setting": "[2]", "value": "> 128", "unit": "µg/mL"}, {"measurement": "MIC", "setting": "[3]", "value": 128, "unit": "µg/mL"}, {"measurement": "MIC", "setting": "[4]", "value": 6.25, "unit": "µg/mL"}]}
{"compound": "O=C(OCc1ccc([N+](=O)[O-])cc1)c1ccccn1", "values": [{"measurement": "logP", "setting": "[1]", "value": 2.29}, {"measurement": "MIC", "setting": "[2]", "value": "> 128", "unit": "µg/mL"}, {"measurement": "MIC", "setting": "[3]", "value": 128, "unit": "µg/mL"}, {"measurement": "MIC", "setting": "[4]", "value": "> 6.25", "unit": "µg/mL"}]}
{"compound": "NC(=O)c1cnc2ccccc2n1", "values": [{"measurement": "logP", "setting": "[1]", "value": 0.13}, {"measurement": "MIC", "setting": "[2]", "value": "> 128", "unit": "µg/mL"}, {"measurement": "MIC", "setting": "[3]", "value": "> 128", "unit": "µg/mL"}, {"measurement": "MIC", "setting": "[4]", "value": "> 6.25", "unit": "µg/mL"}]}
{"compound": "O=C(O)c1cnccn1", "note": "[PYRAZINOIC ACID]", "values": [{"measurement": "MIC", "setting": "[2]", "value": "> 128", "unit": "µg/mL"}, {"measurement": "MIC", "setting": "[3]", "value": 64, "unit": "µg/mL"}]}
